Measurements: ChEMBL document CHEMBL1138061, “A thienopyridazinone-based melanin-concentrating hormone receptor 1 antagonist with potent in vivo anorectic properties” (J Med Chem, 2006)

Columns and labels:
[1] = molecular target: T1, Melanin-concentrating hormone receptor 1 (Rattus norvegicus, UniProt P97639); assay: Binding affinity to chimeric rat/human MCH1R stably expressed in HEK293 cells; format: cell-based
How it was run: (§1)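 Each value is the average of at least two replicate determinations.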

[2] = Intrinsic clearance in human liver microsomes; format: ADME, Microsome
How it was run: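 Intrinsic human clearance was determined in human liver microsomes. Standard error is estimated below 10%, based on a reference compound run as a standard.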

[3] = molecular target: Melanin-concentrating hormone receptor 1 (Rattus norvegicus) (UniProt P97639); assay: Inhibition of chimeric rat/human MCH1R at 10 uM
Melanin-concentrating hormone receptor 1 (Rattus norvegicus), sequence (P97639 whole entry): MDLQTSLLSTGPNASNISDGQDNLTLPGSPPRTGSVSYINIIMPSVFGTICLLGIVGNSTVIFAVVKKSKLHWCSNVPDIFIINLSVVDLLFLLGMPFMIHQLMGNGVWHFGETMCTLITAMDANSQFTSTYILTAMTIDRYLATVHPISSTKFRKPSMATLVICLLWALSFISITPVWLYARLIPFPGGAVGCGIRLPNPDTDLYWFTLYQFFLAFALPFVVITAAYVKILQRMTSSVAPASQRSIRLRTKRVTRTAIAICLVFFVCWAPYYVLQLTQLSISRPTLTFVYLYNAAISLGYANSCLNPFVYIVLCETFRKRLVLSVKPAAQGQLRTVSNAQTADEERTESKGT
How it was run: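 Single-concentration test at 10 µM, reported as percent inhibition of MCH1R; values averaged from at least two replicates.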

[4] = Brain concentration in Sprague-Dawley rat at 10 mg/kg, po after 4 hours; format: ADME, organism-based; design: dose 10 mg/kg, route oral; conditions: read-out: Drug uptake
How it was run: (§2)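 Rats dosed 10 mg kg-1 orally and 2.5 mg kg-1 iv. AUC and Cmax come from the oral dose. Brain levels were measured 1 h and 4 h after oral dosing and expressed as brain/plasma ratios at those times. Vd, clearance and t1/2 were derived from the same dosing.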

[5] = Bioavailability in Sprague-Dawley rat at 10 mg/kg, po and 2.5 mg/kg, iv; format: ADME, organism-based; conditions: in vivo
[6] = Half life in Sprague-Dawley rat at 10 mg/kg, po and 2.5 mg/kg, iv; format: ADME, organism-based; conditions: in vivo; how it was run: as §2
[7] = Brain to plasma ratio in Sprague-Dawley rat at 10 mg/kg, po and 2.5 mg/kg, iv after 1 hour; format: ADME, organism-based; how it was run: as §2
[8] = Brain concentration in Sprague-Dawley rat at 10 mg/kg, po after 1 hour; format: ADME, organism-based; design: dose 10 mg/kg, route oral; conditions: read-out: Drug uptake; how it was run: as §2
[9] = Volume of distribution in Sprague-Dawley rat at 10 mg/kg, po and 2.5 mg/kg, iv; format: ADME, organism-based; conditions: in vivo, read-out: Vdss; how it was run: as §2
[10] = Cmax in Sprague-Dawley rat plasma at 10 mg/kg, po; format: ADME, organism-based; design: dose 10 mg/kg, route oral; how it was run: as §2
[11] = AUC in Sprague-Dawley rat at 10 mg/kg, po; format: ADME, organism-based; design: dose 10 mg/kg, route oral; conditions: plasma; how it was run: as §2
[12] = Brain to plasma ratio in Sprague-Dawley rat at 10 mg/kg, po and 2.5 mg/kg, iv after 4 hours; format: ADME, organism-based; how it was run: as §2
[13] = molecular target: T1, Melanin-concentrating hormone receptor 1; assay: Activity at chimeric rat/human MCH1R by accumulation of GTPgammaS; how it was run: as §1
[14] = Clearance in Sprague-Dawley rat at 10 mg/kg, po and 2.5 mg/kg, iv; format: ADME, organism-based; conditions: in vivo
[15] = molecular target: T2, Voltage-gated inwardly rectifying potassium channel KCNH2 (Homo sapiens, UniProt Q12809); assay: Displacement of [3H]dofetilide from human ERG channel
T2 sequence (Q12809 whole entry): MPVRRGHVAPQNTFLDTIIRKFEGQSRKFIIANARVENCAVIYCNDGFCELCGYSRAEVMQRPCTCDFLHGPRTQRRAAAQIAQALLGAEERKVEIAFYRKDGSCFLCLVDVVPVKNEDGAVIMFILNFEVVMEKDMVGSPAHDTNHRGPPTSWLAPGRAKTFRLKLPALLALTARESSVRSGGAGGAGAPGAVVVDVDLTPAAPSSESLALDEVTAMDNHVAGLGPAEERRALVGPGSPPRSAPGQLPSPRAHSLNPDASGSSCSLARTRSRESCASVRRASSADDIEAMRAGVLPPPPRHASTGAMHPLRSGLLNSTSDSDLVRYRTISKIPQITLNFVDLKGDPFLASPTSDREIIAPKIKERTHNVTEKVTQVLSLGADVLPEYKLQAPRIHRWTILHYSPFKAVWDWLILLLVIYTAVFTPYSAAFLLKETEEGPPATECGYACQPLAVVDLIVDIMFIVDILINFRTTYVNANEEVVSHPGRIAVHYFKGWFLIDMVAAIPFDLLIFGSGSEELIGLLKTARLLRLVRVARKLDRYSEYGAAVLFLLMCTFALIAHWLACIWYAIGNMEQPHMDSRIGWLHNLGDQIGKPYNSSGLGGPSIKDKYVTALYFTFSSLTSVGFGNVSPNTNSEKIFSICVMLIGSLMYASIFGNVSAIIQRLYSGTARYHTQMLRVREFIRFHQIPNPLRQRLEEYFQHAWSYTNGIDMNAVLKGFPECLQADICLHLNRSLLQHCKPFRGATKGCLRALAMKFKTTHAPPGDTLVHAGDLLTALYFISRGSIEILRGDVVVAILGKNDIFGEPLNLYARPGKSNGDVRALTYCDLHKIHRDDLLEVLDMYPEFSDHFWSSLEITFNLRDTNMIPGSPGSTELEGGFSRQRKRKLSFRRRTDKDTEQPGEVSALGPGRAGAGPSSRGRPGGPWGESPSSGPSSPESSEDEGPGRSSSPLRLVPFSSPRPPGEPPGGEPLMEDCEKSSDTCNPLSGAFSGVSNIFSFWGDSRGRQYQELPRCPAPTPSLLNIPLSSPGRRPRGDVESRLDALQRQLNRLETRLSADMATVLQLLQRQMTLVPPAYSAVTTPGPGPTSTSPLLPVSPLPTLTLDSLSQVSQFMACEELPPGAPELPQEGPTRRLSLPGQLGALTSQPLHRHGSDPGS

[16] = molecular target: T3, Muscarinic acetylcholine receptor M1 (Homo sapiens, UniProt P11229); assay: Binding affinity to muscarinic M1R
T3 sequence (P11229 whole entry): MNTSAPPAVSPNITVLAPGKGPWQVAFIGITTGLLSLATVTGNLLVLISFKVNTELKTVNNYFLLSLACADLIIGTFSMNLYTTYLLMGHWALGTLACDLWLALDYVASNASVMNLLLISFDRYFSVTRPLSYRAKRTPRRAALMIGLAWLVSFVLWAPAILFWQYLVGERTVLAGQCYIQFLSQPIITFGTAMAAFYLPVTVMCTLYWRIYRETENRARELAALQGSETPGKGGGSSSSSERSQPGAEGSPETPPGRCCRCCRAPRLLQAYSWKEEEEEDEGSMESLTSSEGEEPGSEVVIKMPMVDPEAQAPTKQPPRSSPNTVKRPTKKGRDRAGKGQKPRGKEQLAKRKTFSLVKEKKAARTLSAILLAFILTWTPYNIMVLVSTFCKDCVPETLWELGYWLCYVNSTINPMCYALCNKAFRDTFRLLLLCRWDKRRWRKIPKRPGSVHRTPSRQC

CYP2D6 = CYP2D6 (Homo sapiens, UniProt P10635); assay: Inhibition of cytochrome P450 2D6 at 5 uM; format: ADME; conditions: read-out: Activity
CYP2D6, sequence (P10635 whole entry): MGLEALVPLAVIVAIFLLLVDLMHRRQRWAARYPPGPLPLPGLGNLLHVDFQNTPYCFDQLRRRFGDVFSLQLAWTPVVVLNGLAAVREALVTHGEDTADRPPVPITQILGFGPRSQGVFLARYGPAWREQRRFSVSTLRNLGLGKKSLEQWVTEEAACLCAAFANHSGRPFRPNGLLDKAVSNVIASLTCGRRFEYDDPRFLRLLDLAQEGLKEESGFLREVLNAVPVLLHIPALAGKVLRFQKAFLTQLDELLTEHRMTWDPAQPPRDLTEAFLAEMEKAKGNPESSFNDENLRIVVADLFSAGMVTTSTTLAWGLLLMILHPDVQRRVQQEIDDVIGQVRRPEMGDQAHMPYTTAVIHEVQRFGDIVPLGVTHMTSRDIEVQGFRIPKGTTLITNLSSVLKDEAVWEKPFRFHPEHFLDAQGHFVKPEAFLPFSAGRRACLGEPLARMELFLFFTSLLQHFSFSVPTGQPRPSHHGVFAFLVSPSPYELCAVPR

[17] = molecular target: Muscarinic acetylcholine receptor M3 (Homo sapiens, UniProt P20309); assay: Binding affinity to muscarinic M3R
Muscarinic acetylcholine receptor M3, sequence (P20309 whole entry): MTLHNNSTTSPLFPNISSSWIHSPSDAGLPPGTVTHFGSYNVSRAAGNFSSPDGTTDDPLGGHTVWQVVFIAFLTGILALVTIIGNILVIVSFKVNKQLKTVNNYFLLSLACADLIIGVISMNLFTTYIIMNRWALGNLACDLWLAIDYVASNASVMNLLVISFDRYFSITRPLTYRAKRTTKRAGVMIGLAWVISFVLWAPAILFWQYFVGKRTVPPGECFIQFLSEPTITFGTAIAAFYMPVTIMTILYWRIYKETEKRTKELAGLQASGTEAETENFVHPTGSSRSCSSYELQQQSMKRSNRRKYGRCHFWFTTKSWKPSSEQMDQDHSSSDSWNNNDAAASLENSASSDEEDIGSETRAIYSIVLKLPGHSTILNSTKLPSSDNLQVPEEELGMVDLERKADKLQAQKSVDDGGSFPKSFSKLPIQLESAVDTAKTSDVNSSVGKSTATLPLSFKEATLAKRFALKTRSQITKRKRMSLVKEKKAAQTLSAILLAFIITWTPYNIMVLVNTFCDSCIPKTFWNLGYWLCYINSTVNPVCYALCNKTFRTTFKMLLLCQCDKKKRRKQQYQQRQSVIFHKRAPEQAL

CYP3A4 = CYP3A4 (Homo sapiens, UniProt P08684); assay: Inhibition of cytochrome P450 3A4 at 5 uM; format: ADME; conditions: read-out: Activity
CYP3A4, sequence (P08684 whole entry): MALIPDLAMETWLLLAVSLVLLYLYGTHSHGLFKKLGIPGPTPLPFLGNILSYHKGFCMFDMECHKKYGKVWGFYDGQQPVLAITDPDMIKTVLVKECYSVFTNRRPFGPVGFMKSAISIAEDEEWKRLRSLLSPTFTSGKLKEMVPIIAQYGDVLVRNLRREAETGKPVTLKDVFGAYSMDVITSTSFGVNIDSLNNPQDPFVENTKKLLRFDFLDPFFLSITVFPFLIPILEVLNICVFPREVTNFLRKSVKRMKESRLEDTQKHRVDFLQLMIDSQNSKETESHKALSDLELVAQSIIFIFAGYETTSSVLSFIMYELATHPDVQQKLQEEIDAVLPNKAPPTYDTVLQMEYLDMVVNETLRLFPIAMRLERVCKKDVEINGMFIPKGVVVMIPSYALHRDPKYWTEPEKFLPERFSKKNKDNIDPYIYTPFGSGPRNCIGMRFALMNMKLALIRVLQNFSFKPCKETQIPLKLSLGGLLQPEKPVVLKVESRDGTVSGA

[18] = Plasma concentration in Sprague-Dawley rats at 1 mg/kg after 1 day; format: ADME, organism-based; design: dose 1 mg/kg; conditions: rat
[19] = molecular target: T2, Voltage-gated inwardly rectifying potassium channel KCNH2; assay: Affinity for human ERG channel by patch clamp assay; format: functional
[20] = Selectivity for MCH1R over muscarinic M3R
[21] = Plasma concentration in Sprague-Dawley rats at 1 mg/kg after 14 days; format: ADME, organism-based; design: dose 1 mg/kg; conditions: rat

T1 sequence (P97639 whole entry, looked up): as the sequence (P97639 whole entry) above

Row | SMILES | Ki [1] [nM] | CLint scaled [2] [mL/min/kg] | other results
1 | CN(C)[C@H]1CCN(c2ccc(-n3ncc4cc(-c5ccc(C(F)(F)F)cc5)n(C)c4c3=O)cn2)C1 | 14 | 48 | –
2 | CN[C@@H]1CCN(c2ccc(-n3ncc4cc(-c5ccc(F)cc5)sc4c3=O)cn2)C1 | 2.5 | 8.2 | –
3 | CN[C@@H]1CCN(c2ccc(-n3ncc4cc(-c5ccc(Cl)cc5)sc4c3=O)cn2)C1 | 1.9 | 8.4 | –
4 | CN(C)[C@H]1CCN(c2ccc(-n3ncc4cc(-c5ccc(C(F)(F)F)cc5)[se]c4c3=O)cn2)C1 | – | 27 | inhibition [3]: 28%
5 | CN[C@@H]1CCN(c2ccc(-n3ncc4cc(-c5ccc(Cl)cc5)ccc4c3=O)cn2)C1 | 1.5 | 12 | –
6 | CN[C@H]1CCN(c2ccc(-n3ncc4cc(-c5ccc(Cl)cc5)ccc4c3=O)cn2)C1 | 1.2 | 8.9 | concentration at 4 h [4]: 1700 ng/g; bioavailability [5]: 22%; half-life [6]: 9.4 h; Kp at 1 h [7]: 7.8; concentration at 1 h [8]: 94 ng/g; Vd [9]: 14 L/kg; Cmax [10]: 140 ng/mL; AUC [11]: 2200 ng·h/mL; Kp at 4 h [12]: 23; IC50 [13]: 8.5 nM; clearance [14]: 17 mL/min/kg
7 | CCN[C@H]1CCN(c2ccc(-n3ncc4cc(-c5ccc(Cl)cc5)ccc4c3=O)cn2)C1 | 1.9 | 9.2 | –
8 | CN(C)[C@@H]1CCN(c2ccc(-n3ncc4cc(-c5ccc(Cl)cc5)ccc4c3=O)cn2)C1 | 1.1 | 21 | –
9 | CN[C@H]1CCN(c2ccc(-n3ncc4cc(-c5ccc(F)cc5)sc4c3=O)cn2)C1 | 2 | 12 | –
10 | CNC1CCN(c2ccc(NC(=O)c3ccc(-c4ccccc4)cc3)cn2)C1 (stereo not given) | – | – | Ki [15]: 200 nM
11 | CN[C@H]1CCN(c2ccc(-n3ncc4cc(-c5ccc(OC)cc5C)ccc4c3=O)cn2)C1 | 11 | 8.8 | –
12 | CN[C@@H]1CCN(c2ccc(-n3ncc4cc(-c5ccc(OC)cc5)sc4c3=O)cn2)C1 | 1.3 | 720 | –
13 | CN[C@@H]1CCN(c2ccc(-n3ncc4cc(-c5ccc(C(F)(F)F)cc5)sc4c3=O)cn2)C1 | 3.3 | 8.5 | concentration at 4 h [4]: 1200 ng/g; bioavailability [5]: 24%; half-life [6]: 11 h; Ki [16]: 260 nM; Kp at 1 h [7]: 1.4; inhibition at 5 µM (CYP2D6): < 10%; concentration at 1 h [8]: 190 ng/g; Vd [9]: 4.1 L/kg; Cmax [10]: 500 ng/mL; Ki [17]: 160 nM; AUC [11]: 8400 ng·h/mL; inhibition at 5 µM (CYP3A4): < 10%; Kp at 4 h [12]: 3.1; IC50 [13]: 7.7 nM; concentration at 24 h [18]: 280 nM; IC50 [19]: 1800 nM; Selectivity ratio [20]: 50; concentration at 336 h [21]: 790 nM; clearance [14]: 4.3 mL/min/kg

The next lines start with results.

Row | Ki [1] [nM] | CLint scaled [2] [mL/min/kg] | SMILES | other results
14 | 10 | 6 | CN[C@@H]1CCN(c2ccc(-n3ncc4cc(-c5ccc(C(F)(F)F)cc5)ccc4c3=O)cn2)C1 | –
15 | 1.1 | 12 | CN(C)[C@H]1CCN(c2ccc(-n3ncc4cc(-c5ccc(Cl)cc5)ccc4c3=O)cn2)C1 | –
16 | 4.4 | 18 | CN(C)[C@H]1CCN(c2ccc(-n3ncc4cc(-c5ccc(C(F)(F)F)cc5)sc4c3=O)cn2)C1 | –
17 | 8.4 | 26 | CN[C@H]1CCN(c2ccc(-n3ncc4cc(-c5ccc(C(F)(F)F)cc5)ccc4c3=O)cn2)C1 | –
18 | 1.6 | 16 | O=c1c2ccc(-c3ccc(Cl)cc3)cc2cnn1-c1ccc(N2CC[C@H](N3CCCC3)C2)nc1 | –
19 | 3.1 | – | CN[C@H]1CCN(c2ccc(-n3ncc4cc(-c5ccc(C(F)(F)F)cc5)sc4c3=O)cn2)C1 | –
20 | 21 | 28 | CN(C)[C@H]1CCN(c2ccc(-n3ncc4cc(-c5ccc(C(F)(F)F)cc5)oc4c3=O)cn2)C1 | –
21 | 2.6 | 155 | CCc1ccc(-c2cc3cnn(-c4ccc(N5CC[C@@H](NC)C5)nc4)c(=O)c3s2)cc1 | –
